The list is not random: actives were taken first. Their share in the collection is about 1.6%.
ABHD5-PLIN5 inh: blocks binding of human ABHD5 to perilipin-5; inhibition, % at 4 µM; Split G. princeps luciferase complementation, luminescence, 4 h; Q00G26+Q8WTS1; 360,000 compounds, 0.78% hits;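 active = inhibition above the mean inhibition across every tested compound plus 3 SD, cut at about 22% in these data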
Dynein cargo inh: dynein cargo transport inhibition. 3617.4 mouse cells, GR-EGFP nuclear translocation imaging; test concentration mostly 20 µM; stimulated with dexamethasone, 1 µM; stronger effect = lower value. z-score, hits read low. 220,000 compounds, 0.47% hits;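 active = plate z-score of nuclear minus cytoplasmic receptor signal below a set negative limit, without overly bright fluorescence or cell loss, cut at about -3.5 in these data, passing the limit was not always enough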;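 also: z-score of nuclear minus cytoplasmic ring GR-EGFP intensity difference per well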
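medium = tetracycline-free induction medium containing charcoal-stripped FBS | probe or stimulus = dexamethasone, 1.0 µM final | timing = 48 h induction, then 1 h compound, then 30 min agonist, 37 °C | detection = automated 10x imaging of fixed Hoechst-stained cells | read-out basis = nuclear versus cytoplasmic GR-EGFP signal, averaged per well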
NOD2 RIPK2 PPI: blocks binding of human NOD2 to RIPK2. CHO BLA complementation NOD2-RIPK2, CCF4 ratio. inhibition, % at 4.98 µM. O43353. 360,000 compounds, 0.38% hits; in the data active = inhibition above about 21%
Beta2AR agonist: activates human beta-2 adrenergic receptor causing internalization. P07550. response, % (concentration not given with the values). 340,000 compounds, 0.43% hits. Am2.2-beta2AR cells, FAP receptor internalization, flow cytometry;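 active = response above a set limit, near 3 SD of response in nonfluorescent compounds, cut at about 42% in these data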
TLR4 MyD88 comp: TLR4-MyD88 interaction inhibition in cells; O00206+Q99836; HeLa CL3-4 TLR4/MyD88 BLA complementation, FRET ratio; inhibition, % at 8.4 µM; 200,000 compounds, 0.18% hits; in the data active = inhibition above about 25%
TLR9-MyD88 block: TLR9-MyD88 interaction inhibition; Q9NR96+Q99836; CHO BLA complementation TLR9-MyD88, CCF4 FRET ratio; inhibition, % at 4.98 µM; 340,000 compounds, 0.21% hits; AID 504734;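 active = inhibition above the mean over all tested compounds plus 3 SD, cut at about 21% in these data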
TLR9-MyD88 conf: TLR9-MyD88 interaction inhibition, confirmation; shares compounds with TLR9-MyD88 block; CHO TLR9/MyD88 BLA complementation, CCF4 FRET ratio; inhibition, % at 4.98 µM; 680 compounds, 51% hits; AID 540250;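 active = mean inhibition across three repeats above about 21% taken from the earlier screen, limit read from the data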;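 also: blue over green emission ratio reports constitutive TLR9 MyD88 association via BLA complementation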
BLA counter-1: beta-lactamase reporter inhibition, counter-screen artifact; 680 compounds, 7% hits; inhibition, % at 4.98 µM; AID 540251; shares compounds with TLR9-MyD88 block; CHO-BLA cells, CCF4 FRET ratio, BLA reporter;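 active = mean inhibition above a 50% cutoff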;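 also: counterscreen of TLR9-MyD88 hits on CMV-driven BLA in CHO-K1 cells; higher means less blue over green ratio so more BLA blockade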
TLR9 CHO tox: counter-screen for TLR9-MyD88 inhibitors: cytotoxicity in CHO cells; inhibition, % at 4.98 µM; 680 compounds, 39% hits; shares compounds with TLR9-MyD88 block; luminescence; AID 588336; in the data active = inhibition above about 11%
ABHD5-PLIN5 conf: ABHD5-PLIN5 interaction inhibition, confirmed; 2,200 compounds, 67% hits; inhibition, % at 4 µM; shares compounds with ABHD5-PLIN5 inh; biochemical ABHD5-PLIN5 interaction, luminescence; AID 651612; in the data active = inhibition above about 23%
HNF4 counter: HNF4 split-luciferase signal hit, counter-screen; shares compounds with ABHD5-PLIN5 inh; 2,200 compounds, 77% hits; AID 651674; HNF4 dimerization, luminescence, biochemical; inhibition, % at 4 µM;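 active = mean inhibition across replicate wells exceeding the computed hit threshold, cut at about 13% in these data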;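 also: light from luciferase halves that rejoin when HNF4 fusion proteins dimerize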
Target sequence (P41235 whole entry, looked up, the tested form may be a part): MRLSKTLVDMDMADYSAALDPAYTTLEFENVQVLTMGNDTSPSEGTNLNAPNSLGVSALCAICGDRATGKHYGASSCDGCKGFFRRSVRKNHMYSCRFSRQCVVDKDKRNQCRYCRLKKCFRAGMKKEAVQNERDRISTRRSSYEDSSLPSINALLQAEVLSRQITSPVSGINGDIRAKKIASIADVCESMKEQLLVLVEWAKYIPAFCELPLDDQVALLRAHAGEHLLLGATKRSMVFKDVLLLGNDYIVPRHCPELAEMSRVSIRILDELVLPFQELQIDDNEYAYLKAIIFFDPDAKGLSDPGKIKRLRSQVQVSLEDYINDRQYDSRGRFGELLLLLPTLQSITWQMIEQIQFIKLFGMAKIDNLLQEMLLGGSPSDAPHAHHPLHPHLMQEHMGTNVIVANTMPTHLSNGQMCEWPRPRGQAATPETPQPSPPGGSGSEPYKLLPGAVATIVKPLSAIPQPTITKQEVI
NOD2 RIPK2 conf: confirmation of human NOD2-RIPK2 interaction inhibitors | inhibition, % at 4.98 µM | shares compounds with NOD2 RIPK2 PPI | CHO cells, NOD2-RIPK2 BLA complementation, CCF4 FRET | 1,200 compounds, 70% hits | AID 624370;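 active = mean inhibition across replicates above a set limit taken from the earlier primary screen, cut at about 21% in these data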
BLA counter-2: NOD2-RIPK2 counterscreen BLA reporter activity; shares compounds with NOD2 RIPK2 PPI; CHO BLA reporter, CCF4 FRET ratio; inhibition, % at 4.98 µM; 1,200 compounds, 57% hits; AID 624371;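 active = mean inhibition above the low-control mean inhibition plus three low-control SD, cut at about 11% in these data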
Numbers stand for hits; n = inactive; x = no result shown; + = active, no number.

SMILES	ABHD5-PLIN5 inh	Dynein cargo inh	NOD2 RIPK2 PPI	Beta2AR agonist	TLR4 MyD88 comp	TLR9-MyD88 block	TLR9-MyD88 conf	BLA counter-1	TLR9 CHO tox	NOD2 RIPK2 conf	BLA counter-2	others
COc1ccc(N2C(=O)CC(Cc3ccccc3)C2=O)cc1 (configuration not stated)	n	n	n	n	n	n	x	x	x	x	x
CCN1C(=O)c2cccc3c(N)ccc(c23)C1=O	n	x	27	n	x	25	n	n	n	35	35
CC(=O)Nc1ccc(NC(=O)c2nc(S(=O)(=O)Cc3ccccc3)ncc2Cl)cc1	58	x	51	n	x	34	36	n	95	50	34	ABHD5-PLIN5 conf=81;HNF4 counter=94
CC(C=CC(O)=C1C(=O)CNC1=O)=C[C@@H](C)C1OC2(C)OC(C(=O)C3O[C@@]32C)C1C (some centres not stated)	n	x	n	x	x	x	x	x	x	x	x
COc1cc(NS(=O)(=O)c2ccc(C)cc2)c2ncccc2c1	n	n	51	n	n	22	n	n	102	45	11
OCCNc1ncnc2c1ncn2[C@H]1CN(Cc2ccc(Cl)cc2)C[C@@H](CO)O1	n	x	n	x	x	x	x	x	x	x	x
Cn1c2ccccc2c(=O)c2ccc(C#Cc3ccc(N)cc3)cc21	n	x	55	n	x	41	32	n	n	51	60
O=c1ccc2ccc(O[C@@H]3O[C@H](CO)[C@@H](O)[C@H](O)[C@H]3O)c(O)c2o1	n	x	n	n	x	n	x	x	x	x	x
COc1ccc(NC(=O)C(c2ccnc3ccccc23)n2c(=O)c(-c3ccccc3)nc3ccccc32)cc1 (configuration not stated)	n	x	n	x	x	x	x	x	x	x	x
O=C(COc1ccc([N+](=O)[O-])cc1)Nc1ccc(N2CCN(C(=O)c3ccco3)CC2)cc1	n	x	n	n	x	n	x	x	x	x	x
CCOC(=O)C1CCN(S(=O)(=O)c2c(Cl)ccc3nonc23)CC1	n	x	82	79	x	43	39	n	81	78	15
CCN1CCN(c2ccc(NC(=O)COc3ccccc3Cl)cc2)CC1	n	n	n	n	n	n	x	x	x	x	x
O=c1oc2ccccc2c(Cl)c1CN1CCCCC1	n	n	40	n	n	23	75	n	96	95	14
CCCCCC(=O)N=Nc1c(O)[nH]c2ccc([N+](=O)[O-])cc12	n	n	+	n	n	23	n	n	n	n	n
O=C1CC(Sc2nnnn2-c2ccccc2)C(=O)N1c1cccc(Cl)c1 (configuration not stated)	37	n	57	n	n	22	n	n	98	58	12	ABHD5-PLIN5 conf=62;HNF4 counter=104
CCc1cc2c(=O)nc3n(c2s1)Cc1ccccc1/C3=C(/O)c1ccc(F)cc1	n	n	23	n	n	23	n	n	n	n	n
COc1ccc(-c2cn3nc(SCC(=O)NC4CCCCC4)ccc3n2)cc1	n	x	n	n	x	n	x	x	x	x	x
CC(C)(C)C(=O)Cn1c(=N)n(Cc2ccccc2)c2ccccc21	n	n	n	n	n	n	x	x	x	x	x
COc1ccc(OC)c(/C=C/C(=O)N2C(=O)c3cccc(N)c3C2=O)c1	n	n	21	n	n	22	n	n	19	39	38
O=c1[nH]c(NNC(=S)NCc2ccccc2)nc2c1C1(CCCCC1)Cc1ccccc1-2	n	n	n	n	n	n	x	x	x	x	x
O=Nc1c(O)n(Cc2ccc(Cl)c(Cl)c2)c2ccccc12	n	n	34	n	n	28	n	n	17	56	42
CCC1CCCCN1S(=O)(=O)c1ccc(NC(=O)c2nc(S(C)(=O)=O)ncc2Cl)cc1 (configuration not stated)	91	x	96	n	x	53	47	n	98	94	48	ABHD5-PLIN5 conf=100;HNF4 counter=107
O=C(Cn1sc2ccccc2c1=O)Nc1ccc(Br)cc1	65	x	28	x	x	31	n	n	81	34	n	ABHD5-PLIN5 conf=81;HNF4 counter=118
COc1ccc(S(=O)(=O)Nc2ccccn2)cc1	n	x	n	n	x	n	x	x	x	x	x
Nc1cccc2c1C(=O)N(c1ccccc1)C2=O	n	x	45	n	x	28	n	n	n	43	46
SMILES	ABHD5-PLIN5 inh	Dynein cargo inh	NOD2 RIPK2 PPI	Beta2AR agonist	TLR4 MyD88 comp	TLR9-MyD88 block	TLR9-MyD88 conf	BLA counter-1	TLR9 CHO tox	NOD2 RIPK2 conf	BLA counter-2	others
COC(=O)[C@H](C)NC(=O)Nc1ccc(S(N)(=O)=O)cc1	n	n	n	n	n	n	x	x	x	x	x
C=C1C(=O)c2sccc2C(c2ccc(OC)c(OC)c2)C1COC(C)=O (configuration not stated)	79	x	95	102	x	24	28	n	97	92	13	ABHD5-PLIN5 conf=95;HNF4 counter=108
O=C1Nc2ccccc2C1Cc1ccccc1 (configuration not stated)	n	n	n	n	x	n	x	x	x	x	x
CCc1nc2c(OCCOc3ccc(F)cc3)cccn2c1N(C)C(=O)c1ccc(C)cc1	n	x	n	x	x	x	x	x	x	x	x
CCS(=O)(=O)c1ncc(Cl)c(C(=O)Nc2ccc(C)cc2)n1	48	x	61	n	x	45	42	n	95	65	38	ABHD5-PLIN5 conf=72;HNF4 counter=78
CNC(=O)c1sc(N2N=C3/C(=C\c4ccccc4)CCCC3C2c2ccccc2)nc1C (configuration not stated)	n	x	n	n	x	n	x	x	x	x	x
CCOC(=O)c1ccc(NC(=O)COC)cc1	n	n	n	n	n	n	x	x	x	x	x
CC(C)NC(=O)C1C(c2ccccc2)=Nc2ccccc2N1C(=O)c1cc(Cl)cc(Cl)c1 (configuration not stated)	n	x	n	x	x	x	x	x	x	x	x
COc1ccc(C[C@@H]2OC3(C=CC(=O)C=C3)O[C@H]2Cc2ccc(OC)cc2)cc1	100	x	92	52	x	39	44	n	98	93	38	ABHD5-PLIN5 conf=104;HNF4 counter=108
Cc1ccc(CS(=O)(=O)c2ncc(Cl)c(C(=O)Nc3ccc(OC(F)F)cc3)n2)cc1	57	x	94	n	x	36	24	n	95	80	21	ABHD5-PLIN5 conf=90;HNF4 counter=89
CCN(CC)c1ccc2c(Cl)c(Br)c(=O)oc2c1	n	n	95	x	91	92	89	91	52	100	96
O=c1c2ccccc2sn1-c1ccc(S(=O)(=O)N2CCCCC2)cc1	n	n	n	n	n	n	x	x	x	x	x

Compound activity from PubChem BioAssay.
